Drawing on ChEMBL document CHEMBL3045336, “Synthesis of 1-triazolyl-4-trimethylsilyl-2-butanol and 1-triazolyl-5-trimethylsilyl-2-pentanol derivatives and an investigation of their fungicidal activities” (Chem Pharm Bull (Tokyo), 2003), this text covers MIC and IC50 for 14 molecules.

One assay has as its system Blumeria hordei. Put plainly: Fungicidal activity against Blumeria graminis f. sp. hordei infested first-leaf stage of barley seedlings assessed as growth inhibition applied as spray after 10 days under green house conditions. Format: functional. The conditions noted are these: 240 h.
A further assay has as its system Rhizoctonia solani. Put plainly: Fungicidal activity against Rhizoctonia solani assessed as mycelial growth inhibition after 3 days. Format: functional, organism-based. The method in brief: (§1)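 Mycelial agar discs (4 mm) placed on potato dextrose agar plates containing test compound and incubated at 25 °C. Pyricularia oryzae was incubated for 7 d and Rhizoctonia solani for 3 d.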

In another assay the test system is Pyricularia grisea. Nature of the assay: Fungicidal activity against Magnaporthe oryzae assessed as mycelial growth inhibition after 7 days. Format: functional, organism-based, Pyricularia oryzae. The method in brief:
as §1

The structures appear in SMILES notation. In brackets after ≈: the same amount, converted by molar mass.

As to `C[Si](C)(C)CCC(O)(Cn1cncn1)c1ccc(F)cc1` (configuration not stated), the minimal inhibitory concentration (MIC) in the assay with Blumeria hordei worked out at 3 µg/mL (≈ 9.76 µM). In addition, the figures for the IC50 with Rhizoctonia solani and with Pyricularia grisea were over 1 ppm and 10 ppm, respectively.
On the same counts, the results for `C[Si](C)(C)CCC(O)(Cn1cncn1)c1ccc(Cl)cc1` (configuration not stated) are 3 µg/mL (≈ 9.26 µM), over 1 ppm and over 10 ppm.
On the same counts, the results for `C[Si](C)(C)CCC(O)(Cn1cncn1)c1ccc(Br)cc1` (configuration not stated) are 3 µg/mL (≈ 8.14 µM), over 1 ppm and over 10 ppm.
For `C[Si](C)(C)CCC(O)(Cn1cncn1)c1ccccc1` (configuration not stated) the same measures were 3 µg/mL (≈ 10.4 µM), over 1 ppm and over 10 ppm.
Regarding `Cc1ccc(C(O)(CC[Si](C)(C)C)Cn2cncn2)cc1` (configuration not stated), the MIC in the assay on Blumeria hordei is over 3 µg/mL. Also, the figures for the IC50 with Rhizoctonia solani and in the assay on Pyricularia grisea were over 1 ppm and over 10 ppm, respectively.
For `COc1ccc(C(O)(CC[Si](C)(C)C)Cn2cncn2)cc1` (configuration not stated) the same measures were over 3 µg/mL, over 1 ppm and over 10 ppm.
For `C[Si](C)(C)CCC(O)(Cn1cncn1)c1ccc(F)cc1F` (configuration not stated) the same measures were 0.3 µg/mL (≈ 0.922 µM), 0.12 ppm and 3.1 ppm.
On the same counts, the results for `C[Si](C)(C)CCC(O)(Cn1cncn1)c1ccc(Cl)cc1Cl` (configuration not stated) are 0.3 µg/mL (≈ 0.837 µM), 0.05 ppm and 2.57 ppm.
Turning to `C[Si](C)(C)CCCC(O)(Cn1cncn1)c1ccc(F)cc1` (configuration not stated), in the assay with Blumeria hordei, the MIC is 3 µg/mL (≈ 9.33 µM). The IC50 is 0.42 ppm with Rhizoctonia solani and over 3 ppm with Pyricularia grisea.
For `C[Si](C)(C)CCCC(O)(Cn1cncn1)c1ccc(Cl)cc1` (configuration not stated) the same measures were 1 µg/mL (≈ 2.96 µM), 0.61 ppm and over 3 ppm.
Regarding `C[Si](C)(C)CCCC(O)(Cn1cncn1)c1ccccc1` (configuration not stated), the minimal inhibitory concentration (MIC) with Blumeria hordei was 3 µg/mL (≈ 9.89 µM). For the same molecule, the IC50 in the assay with Rhizoctonia solani was over 1 ppm; with Pyricularia grisea, over 10 ppm.
On the same counts, the results for `C[Si](C)(C)CCCC(O)(Cn1cncn1)c1ccc(F)cc1F` (configuration not stated) are 1 µg/mL (≈ 2.95 µM), 0.01 ppm and 0.89 ppm.
For `C[Si](C)(C)CCCC(O)(Cn1cncn1)c1ccc(Cl)c(Cl)c1` (configuration not stated) the same measures were over 3 µg/mL, 1.94 ppm and over 10 ppm.
Regarding `C[Si](C)(C)CC(O)(Cn1cncn1)c1ccc(F)cc1` (configuration not stated) [SIMECONAZOLE], the minimal inhibitory concentration (MIC) in the assay with Blumeria hordei turned out to be 0.3 µg/mL (≈ 1.02 µM). Also, the IC50 in the assay on Rhizoctonia solani was determined as 0.04 ppm; in the assay on Pyricularia grisea, 1.09 ppm.

A word on the MIC: it is the lowest concentration that inhibits growth of the organism.
